Results: ChEMBL document CHEMBL4007470, “Discovery of a 2'-fluoro-2'-C-methyl C-nucleotide HCV polymerase inhibitor and a phosphoramidate prodrug with favorable properties” (Bioorg Med Chem Lett, 2017)
Converted amounts (≈) assume the structure as drawn.

Columns and labels:
[1] = system: Hepatitis C virus; test: Antiviral activity against HCV genotype 4a infected in human HuH7 cells by luciferase reporter gene assay; assay type: functional, cell-based, Hepacivirus hominis; conditions: Hepatitis C virus, genotype 4a, Huh-7
[2] = system: Hepatitis C virus; test: Antiviral activity against HCV genotype 1b infected in human HuH7 cells by luciferase reporter gene assay; assay type: functional, cell-based, Hepacivirus hominis; conditions: Hepatitis C virus, genotype 1b, Huh-7
Procedure, shortened: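 Luciferase-reporter genotype 1b subgenomic replicon in Huh-7 cells; EC50 is concentration giving 50% inhibition. Values are averages of at least three repeats.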

[3] = system: Hepatitis C virus; test: Antiviral activity against HCV genotype 1a infected in human HuH7 cells by luciferase reporter gene assay; assay type: functional, cell-based, Hepacivirus hominis, subtype 1a; conditions: Hepatitis C virus, subtype 1a, Huh-7
[4] = Inhibition of HCV genotype 1b wild-type NS5B RNA dependent RNA polymerase; design: species or system Hepatitis C virus subtype 1b
[5] = system: RNA-directed RNA polymerase (Hepacivirus hominis), O39930 [UNDEFINED MUTATION]; test: Inhibition of HCV genotype 1b wild-type NS5B RNA dependent RNA polymerase S282T mutant relative to control; conditions: Hepatitis C virus subtype 1b
[6] = Hepatic extraction in hamster liver S9 fractions at 2 uM by LC-MS/MS analysis; assay type: ADME; conditions: cricetinae, liver S9 fractions; read-out: ERH
Procedure, shortened: (§1)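 Compound at 2 μM incubated with S9 fractions at 37 °C for 90 min with NADPH and UDPGA. Quenched with aqueous acetonitrile/methanol containing internal standard and analysed by LC-MS/MS. Half-life from an exponential fit assuming first-order kinetics. Hepatic extraction predicted from half-life using the well-stirred model.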

[7] = Hepatic extraction in human liver S9 fractions at 2 uM by LC-MS/MS analysis; assay type: ADME; conditions: liver S9 fractions, read-out: ERH; procedure, shortened: as §1
[8] = Half life in human intestinal S9 fractions at 2 uM by LC-MS/MS analysis; assay type: ADME, Intestine; procedure, shortened: as §1
[9] = Half life in human plasma at 2 uM by LC-MS/MS analysis; assay type: ADME, cell-free
Procedure, shortened: (§2)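 Compound at 2 μM incubated in plasma at 37 °C for up to 4 h. Aliquots quenched with 9 volumes of acetonitrile containing internal standard, then centrifuged. Supernatant analysed by LC-MS/MS.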

[10] = Half life in hamster plasma at 2 uM by LC-MS/MS analysis; assay type: ADME, cell-free; conditions: cricetinae; procedure, shortened: as §2
[11] = Half life in hamster intestinal S9 fractions at 2 uM by LC-MS/MS analysis; assay type: ADME, Intestine; conditions: cricetinae, intestinal S9 fractions
[12] = Prodrug activation in Syrian golden hamster liver assessed as triphosphate metabolite formation at 5 mg equivalents/kg, po after 1 hr by LC-MS/MS analysis; assay type: ADME, organism-based, Mesocricetus auratus; conditions: in vivo
Procedure, shortened: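 Golden Syrian hamsters (groups of 12) dosed orally at 5 mg-eq/kg in EtOH/PEG400/water buffered with 50 mM pH 4 citrate. Livers harvested under isoflurane at 1 h and extracted in cold KOH/EDTA/70% MeOH with Cl-ATP. Triphosphate measured by LC/MS/MS, with endogenous ATP checked for sample stability.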

[13] = Permeability of the compound from apical to basolateral side in human Caco2 cells at 10 uM; assay type: ADME, cell-based, Caco-2; conditions: Caco-2, read-out: permeability
Procedure, shortened: (§3)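 Caco-2 permeability at 10 μM compound, measured in apical-to-basolateral and basolateral-to-apical directions.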

[14] = Permeability of the compound from basolateral to apical side in human Caco2 cells at 10 uM; assay type: ADME, cell-based, Caco-2; conditions: Caco-2, read-out: permeability; procedure, shortened: as §3
[15] = Solubility of the compound in pH 7.4 solution; assay type: physicochemical
Procedure, shortened: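 Solubility measured at pH 7.4 using amorphous material.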

[16] = system: Plasma; test: Stability in rat plasma at 2 uM up to 4 hrs by LC-MS/MS analysis; assay type: ADME, cell-free; procedure, shortened: as §2

Row | SMILES | EC50 [1] [µM] | EC50 [2] [µM] | EC50 [3] [µM] | further results
1 | CC(C)OC(=O)C1(NP(=O)(OC[C@H]2O[C@@H](c3cnc4c(N)ncnn34)[C@](C)(F)[C@@H]2O)Oc2ccccc2)CCCCC1 (stereo partly drawn) |  | 83.7 | 68.3 | 
2 | CC[C@@H](C)OC(=O)[C@@H](C)NP(=O)(OC[C@H]1O[C@@H](c2cnc3c(N)ncnn23)[C@](C)(F)[C@@H]1O)Oc1ccccc1 (stereo partly drawn) | > 88 | > 88 | > 88 | 
3 | CC[C@@H](C)OC(=O)C1(NP(=O)(OC[C@H]2O[C@@H](c3cnc4c(N)ncnn34)[C@](C)(F)[C@@H]2O)Oc2ccccc2)CCC1 (stereo partly drawn) | 0.35 | > 88 | 6.4 | 
4 | C[C@@]1(F)[C@H](O)[C@@H](COP(=O)(O)OP(=O)(O)OP(=O)(O)O)O[C@@]1(C#N)c1ccc2c(N)ncnn12 [GS-441326] |  | > 89 |  | IC50 [4]: 0.42 µM; fold change (FC) [5]: 6
5 | CCOC(=O)[C@H](CCCCN)NP(=O)(OC[C@H]1O[C@@H](c2cnc3c(N)ncnn23)[C@](C)(F)[C@@H]1O)Oc1ccccc1 (stereo partly drawn) | 62.5 | > 88 | > 88 | 
6 | C[C@@]1(F)[C@H](O)[C@@H](COP(=O)(O)OP(=O)(O)OP(=O)(O)O)O[C@H]1c1ccc2c(N)ncnn12 |  | > 89 |  | IC50 [4]: 0.046 µM; fold change (FC) [5]: 2.8
7 | CC(C)(C)COC(=O)C1(NP(=O)(OC[C@H]2O[C@@H](c3cnc4c(N)ncnn34)[C@](C)(F)[C@@H]2O)Oc2ccccc2)CCC1 (stereo partly drawn) | 77.8 | > 88 | 72.4 | 
8 | CC[C@H](C)OC(=O)C(C)(C)NP(=O)(OC[C@H]1O[C@@H](c2cnc3c(N)ncnn23)[C@](C)(F)[C@@H]1O)Oc1ccccc1 (stereo partly drawn) | 3.6 | > 88 | 36 | 
9 | CC(C)OC(=O)[C@@H](C)NP(=O)(OC[C@H]1O[C@@H](c2cnc3c(N)ncnn23)[C@](C)(F)[C@@H]1O)Oc1ccccc1 (stereo partly drawn) | 58.1 | > 88 | > 88 | hepatic extraction ratio at 2 µM [6]: 0.85; hepatic extraction ratio at 2 µM [7]: 0.17; half-life at 2 µM [8]: > 13.2 h; half-life at 2 µM [9]: 6.33 h; half-life at 2 µM [10]: 11.2 h; half-life at 2 µM [11]: 6.92 h
10 | CC[C@@H](C)OC(=O)C(C)(C)NP(=O)(OC[C@H]1O[C@@H](c2cnc3c(N)ncnn23)[C@](C)(F)[C@@H]1O)Oc1ccccc1 (stereo partly drawn) | 1.1 | > 88 | 28.7 | 
11 | C[C@@]1(O)[C@H](O)[C@@H](COP(=O)(O)OP(=O)(O)OP(=O)(O)O)O[C@H]1c1ccc2c(N)ncnn12 |  | > 89 |  | IC50 [4]: 0.29 µM; fold change (FC) [5]: > 30
12 | CC(C)OC(=O)C1(NP(=O)(OC[C@H]2O[C@@H](c3cnc4c(N)ncnn34)[C@](C)(F)[C@@H]2O)Oc2ccccc2)CCCC1 (stereo partly drawn) | 3.9 | 51.6 | 11.3 | 
13 | CC(C)OC(=O)[C@@H](NP(=O)(OC[C@H]1O[C@@H](c2cnc3c(N)ncnn23)[C@](C)(F)[C@@H]1O)Oc1ccccc1)C(C)C (stereo partly drawn) | > 88 | > 88 | > 88 | 
14 | CCOC(=O)[C@@H](NP(=O)(OC[C@H]1O[C@@H](c2cnc3c(N)ncnn23)[C@](C)(F)[C@@H]1O)Oc1ccccc1)C(C)C (stereo partly drawn) | 11.2 | 37.6 | 35.2 | 
15 | CCOC(=O)[C@@H](NP(=O)(OC[C@H]1O[C@@H](c2cnc3c(N)ncnn23)[C@](C)(F)[C@@H]1O)Oc1ccccc1)C(C)(C)C (stereo partly drawn) | > 88 | > 88 | > 88 | 
16 | CCOC(=O)[C@@H](C)NP(=O)(OC[C@H]1O[C@@H](c2cnc3c(N)ncnn23)[C@](C)(F)[C@@H]1O)Oc1ccccc1 (stereo partly drawn) | 5.7 | 26.4 | 14.7 | hepatic extraction ratio at 2 µM [6]: 0.84; hepatic extraction ratio at 2 µM [7]: 0.28; half-life at 2 µM [8]: > 13.2 h; half-life at 2 µM [9]: 11.4 h; half-life at 2 µM [10]: 5.27 h; half-life at 2 µM [11]: 3.2 h
17 | CCOC(=O)[C@H](CCCCNC(C)=O)NP(=O)(OC[C@H]1O[C@@H](c2cnc3c(N)ncnn23)[C@](C)(F)[C@@H]1O)Oc1ccccc1 (stereo partly drawn) | 86.2 | > 88 | 60.5 | 

The next lines start with results.

Row | EC50 [1] [µM] | EC50 [2] [µM] | EC50 [3] [µM] | SMILES | further results
18 | 0.83 | 3.4 | 1.2 | CCOC(=O)CC[C@H](NP(=O)(OC[C@H]1O[C@@H](c2cnc3c(N)ncnn23)[C@](C)(F)[C@@H]1O)Oc1ccccc1)C(=O)OCC (stereo partly drawn) | 
19 | 0.38 | 2 | 1 | CCOC(=O)C1(NP(=O)(OC[C@H]2O[C@@H](c3cnc4c(N)ncnn34)[C@](C)(F)[C@@H]2O)Oc2ccccc2)CCCC1 (stereo partly drawn) | 
20 | 2.3 | 8.6 | 3.3 | CCOC(=O)C[C@H](NP(=O)(OC[C@H]1O[C@@H](c2cnc3c(N)ncnn23)[C@](C)(F)[C@@H]1O)Oc1ccccc1)C(=O)OCC (stereo partly drawn) | 
21 | 2 | 5.6 | 2.6 | CC[C@H](NP(=O)(OC[C@H]1O[C@@H](c2cnc3c(N)ncnn23)[C@](C)(F)[C@@H]1O)Oc1ccccc1)C(=O)OC(C)C (stereo partly drawn) | 
22 | 4.3 | 20.3 | 6.2 | CC(C)(C)COC(=O)C(C)(C)NP(=O)(OC[C@H]1O[C@@H](c2cnc3c(N)ncnn23)[C@](C)(F)[C@@H]1O)Oc1ccccc1 (stereo partly drawn) | 
23 | 7 | 29.1 | 14.4 | CC(C)OC(=O)C1(NP(=O)(OC[C@H]2O[C@@H](c3cnc4c(N)ncnn34)[C@](C)(F)[C@@H]2O)Oc2ccccc2)CCOCC1 (stereo partly drawn) | 
24 | 0.14 | 0.66 | 0.33 | CCOC(=O)C1(NP(=O)(OC[C@H]2O[C@@H](c3cnc4c(N)ncnn34)[C@](C)(F)[C@@H]2O)Oc2ccccc2)CCC1 (stereo partly drawn) | hepatic extraction ratio at 2 µM [6]: 0.91; hepatic extraction ratio at 2 µM [7]: 0.88; half-life at 2 µM [8]: 2.92 h; half-life at 2 µM [9]: 11.1 h; half-life at 2 µM [10]: 7 h; half-life at 2 µM [11]: 1.17 h
25 | 0.46 | 0.67 | 0.81 | CC[C@H](C)OC(=O)[C@H](C)NP(=O)(OC[C@H]1O[C@@H](c2cnc3c(N)ncnn23)[C@](C)(F)[C@@H]1O)Oc1ccccc1 (stereo partly drawn) | 
26 | 0.27 | 0.65 | 0.39 | CCC[C@H](NP(=O)(OC[C@H]1O[C@@H](c2cnc3c(N)ncnn23)[C@](C)(F)[C@@H]1O)Oc1ccccc1)C(=O)OCC (stereo partly drawn) | 
27 | 0.59 | 0.69 | 0.74 | CC(C)C[C@H](NP(=O)(OC[C@H]1O[C@@H](c2ccc3c(N)ncnn23)[C@](C)(F)[C@@H]1O)Oc1ccccc1)C(=O)OC(C)C (stereo partly drawn) | 
28 | 1.5 | 6.1 | 3.4 | COCCOC(=O)C1(NP(=O)(OC[C@H]2O[C@@H](c3cnc4c(N)ncnn34)[C@](C)(F)[C@@H]2O)Oc2ccccc2)CCC1 (stereo partly drawn) | 
29 | 0.15 | 0.8 | 0.59 | CCOC(=O)C(C)(C)NP(=O)(OC[C@H]1O[C@@H](c2cnc3c(N)ncnn23)[C@](C)(F)[C@@H]1O)Oc1ccccc1 (stereo partly drawn) | hepatic extraction ratio at 2 µM [6]: 0.83; hepatic extraction ratio at 2 µM [7]: 0.62; half-life at 2 µM [8]: 2.15 h; half-life at 2 µM [9]: 7.68 h; half-life at 2 µM [10]: 8.3 h; half-life at 2 µM [11]: 1.67 h
30 | 2.1 | 7.3 | 7.9 | CC[C@H](C)OC(=O)[C@@H](C)NP(=O)(OC[C@H]1O[C@@H](c2cnc3c(N)ncnn23)[C@](C)(F)[C@@H]1O)Oc1ccccc1 (stereo partly drawn) | 
31 | 0.11 | 0.67 | 0.51 | CC(C)OC(=O)[C@H](C)N[P@](=O)(OC[C@H]1O[C@@H](c2cnc3c(N)ncnn23)[C@](C)(F)[C@@H]1O)Oc1ccccc1 | hepatic extraction ratio at 2 µM [6]: 0.97; hepatic extraction ratio at 2 µM [7]: 0.65; liver triphosphate concentration [12]: 0.34 µM; Papp A→B at 10 µM [13]: 0.94 ×10⁻⁶ cm/s; half-life at 2 µM [8]: 9.83 h; half-life at 2 µM [9]: > 13.2 h; Papp B→A at 10 µM [14]: 16.6 ×10⁻⁶ cm/s; solubility [15]: 642 µg/mL (≈ 1160 µM); half-life at 2 µM [10]: > 13.2 h; Stability [16]: Unstable; half-life at 2 µM [11]: 0.183 h
32 | 0.37 | 0.56 | 0.53 | CC[C@@H](C)OC(=O)[C@H](C)NP(=O)(OC[C@H]1O[C@@H](c2cnc3c(N)ncnn23)[C@](C)(F)[C@@H]1O)Oc1ccccc1 (stereo partly drawn) | 
33 |  | 2.2 | 1.7 | CCOC(=O)[C@H](Cc1ccccc1)NP(=O)(OC[C@H]1O[C@@H](c2cnc3c(N)ncnn23)[C@](C)(F)[C@@H]1O)Oc1ccccc1 (stereo partly drawn) | 
34 | 0.82 | 6.2 | 4.3 | COCCOC(=O)C(C)(C)NP(=O)(OC[C@H]1O[C@@H](c2cnc3c(N)ncnn23)[C@](C)(F)[C@@H]1O)Oc1ccccc1 (stereo partly drawn) | 
35 | 2.1 | 16.1 | 18.8 | CC[C@H](C)OC(=O)C1(NP(=O)(OC[C@H]2O[C@@H](c3cnc4c(N)ncnn34)[C@](C)(F)[C@@H]2O)Oc2ccccc2)CCC1 (stereo partly drawn) | 
